Results published in PMC7398576 (Oncogene, 2020).

Key:
p53 [1] = target: T1, p53 (Homo sapiens, UniProt P04637); assay: Glutaraldehyde crosslinking of p53 in H1299 extract; type: biochemical; conditions: 10 μM NSC194598
In short: (§1)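 H1299 cells transiently transfected with pcDNA3 FLAG-tagged wild-type or mutant p53 were lysed in HEPES buffer (50 mM HEPES pH 8.0, 5 mM EDTA, 150 mM NaCl, 0.5% NP-40, protease inhibitors) and spun to clear. Lysate was held with 10 μM test compound for 20 min at 23 °C. It was then crosslinked with 0.01–0.1% glutaraldehyde for 5 min at 23 °C and quenched with Tris-HCl pH 8.0 to 100 mM. Monomer, dimer and tetramer were read by western blot (FL393).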

p53 [2] = target: p53 (Homo sapiens, UniProt P04637, R175H); assay: as above; type: biochemical; conditions: 10 μM NSC194598
In short: as §1

p73β-A156I = p73β-A156I (Homo sapiens, UniProt O15350, A156I); assay: ChIP of p73β-A156I temperature-sensitive mutant; type: cell-based; conditions: 32 °C
In short: (§2)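 ChIP by standard procedure, read by SYBR Green real-time PCR of target promoters. Antibodies: anti-HA tag (C29F4) for p63, p73 and c-MYC; KH95 for E2F1.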

p53 [3] = target: T1, p53; assay: Trypsin digestion sensitivity of p53; type: biochemical
SJSA cells = assay: Western blot in SJSA cells; type: cell-based; conditions: 5–20 μM
In short: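 SJSA cells (MDM2-amplified) were co-treated with the MDM2 inhibitor Nutlin and test compound for 32 h. Lysis was in NP-40/Tris buffer with protease inhibitors, followed by SDS-PAGE and western blot for p53 level and target-gene induction, including p21.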

Primary mouse thymocytes = assay: Primary mouse thymocytes, radiation-induced apoptosis and viability; type: cell-based
p53 [4] = target: T1, p53; assay: In vitro oligomer formation of HA-p53 and FLAG-p53; type: biochemical
p53 [5] = target: T1, p53; assay: ZF1-Nluc/ZF2-Cluc DNA-binding competition assay; type: biochemical; conditions: at low micromolar concentrations
p53 [6] = target: T1, p53; assay: ChIP of p53 at target promoters in U2OS cells; type: cell-based
In short: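 U2OS cells in DMEM/10% FBS, given test compound alone or with IR for 4 h. Chromatin immunoprecipitation with DO-1 anti-p53. Precipitated DNA quantified by SYBR Green real-time PCR with primers for the p21 and MDM2 promoters.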

p53-Cluc fusion protein = p53-Cluc fusion protein (UniProt P04637+P08659, D436G/I423L/L530R); assay: p53-Cluc luciferase fragment complementation DNA-binding assay; type: biochemical; conditions: read-out: IC50, inhibition of p53 sequence-specific DNA binding in vitro
In short: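 The cell-free reaction used crude E. coli BL21(DE3) extracts: ZF1-Nluc plus p53-Cluc, each expressed from pET-28b with 1 mM IPTG and 0.1 mM ZnCl2 at 18 °C for 18 h. DNA was 50 ng plasmid carrying 12 paired ZF1/p53 sites. Buffer was 100 mM potassium phosphate pH 7.8, 1 mM ZnCl2, 5% glycerol, 1 mM DTT. After 35 min at 32 °C, luciferin/ATP substrate was added, 10 min at 23 °C, then luminescence read. Three experiments.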

TCF1 [7] = target: T2, TCF1 (Homo sapiens, UniProt P36402); assay: Biotinylated oligonucleotide pull down assay, FLAG-TCF1; type: biochemical
H1299-p53-A138V cells = assay: Western blot in H1299-p53-A138V temperature-sensitive cells; type: cell-based; conditions: activated at 32 °C, 8 h
In short: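 H1299 (p53-null) cells stably carrying temperature-sensitive p53-A138V were grown in DMEM with 10% FBS. They were kept at 39 °C or shifted to 32 °C with test compound for 8 h. Cells were lysed in 50 mM Tris-HCl pH 8.0, 5 mM EDTA, 150 mM NaCl, 0.5% NP-40 and protease inhibitors. p53 and target genes were resolved by SDS-PAGE and western blot.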

RET oncogene = conditions: cited from earlier work
c-Myc = c-Myc (Homo sapiens, UniProt P01106); assay: ChIP of transiently expressed c-Myc; type: cell-based
In short: as §2

[8] = target: FLAG-p53-94-312 DNA-binding domain (Homo sapiens, UniProt P04637); assay: Differential scanning fluorimetry; conditions: 100 μM compound, 4.5 μM protein
In short: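 FLAG-p53 94–312 expressed in E. coli (pET-28b), purified on M2 beads and FLAG-peptide eluted. DSF with 4.5 μM protein, 100 μM test compound and 5× SYPRO Orange in 50 mM HEPES pH7.4, 150 mM NaCl, 2 mM DTT, 2% DMSO. Heated 25→95 °C at 1 °C/min, read every 0.5 °C at 610 nm, quadruplicate. ΔTm taken against DMSO wells.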

p53 [9] = target: T1, p53; assay: p53-responsive luciferase reporter assay in transfected H1299 cells; type: cell-based; conditions: 6 h treatment
In short: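 H1299 cells (p53-null; 50,000/well) transfected 24 h by lipofection with 20 ng BP100-luciferase reporter, 5 ng CMV-lacZ and 0.2 ng CMV-p53. Then 6 h test compound. Activity expressed as luciferase/β-galactosidase ratio.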

[10] = test system: p53 target genes (p21, MDM2, PUMA) in U2OS cells; assay: Western blot / RT-PCR of p53 level and target genes in U2OS cells; type: cell-based, human
[11] = target: zinc finger proteins (ZF1-Nluc/ZF2-Cluc complementation) (Photinus pyralis, UniProt P08659, D436G/I423L/L530R); assay: ZF1-Nluc/ZF2-Cluc complementation in the absence of p53; type: biochemical
p63γ-A167P = p63γ-A167P (Homo sapiens, UniProt Q9H3D4, A206P); assay: ChIP of p63γ-A167P temperature-sensitive mutant; type: cell-based; conditions: 32 °C
In short: as §2

TCF1 [12] = target: T2, TCF1; assay: TCF1-specific zinc finger competition assay; type: biochemical
[13] = target: TAF1 bromodomain 2 (aa 1501–1635) (Homo sapiens, UniProt P21675); assay: Differential scanning fluorimetry; type: binding; conditions: 100 μM compound, 4.5 μM protein
In short: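 TAF1 second bromodomain (residues 1501–1635) purified by Ni-NTA and size exclusion. Thermal shift with 4.5 μM protein, 100 μM compound and 5× SYPRO Orange in HEPES pH7.4/150 mM NaCl/2 mM DTT/2% DMSO. Ramp 25–95 °C at 1 °C/min, fluorescence at 610 nm every 0.5 °C, four replicates. ΔTm relative to DMSO reference.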

HCT116-p53−/− cells = assay: Western blot in HCT116-p53−/− cells; type: cell-based
p73β = p73β (Homo sapiens, UniProt O15350); assay: ZF1-Nluc/ZF2-Cluc DNA-binding competition assay, p73β; type: biochemical; conditions: at low micromolar concentrations
[14] = test system: G-quadruplex DNA structures; conditions: cited from earlier work
p53 [15] = target: T1, p53; assay: Biotinylated oligonucleotide pull down assay, p53 western blot; type: biochemical; conditions: for Inhibition of p53 DNA binding in oligonucleotide pull down: full-length p53
In short: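 Pull-down: p53 (~0.1 μl E. coli lysate, 100 ng) with 2 μg poly(dI-dC) and 100 ng biotinylated duplex oligo carrying the p53 site, in Tris pH7.2/150 mM NaCl DNA-binding buffer, 30 min at 4 °C. Captured on streptavidin magnetic beads 30 min at 4 °C, washed three times, boiled, p53 western blot. Pre-treated bead-bound FLAG-p53: 10 μM, 30 min, washed 3 min or 3 h, FLAG-peptide eluted.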

[16] = test system: MDM2-mediated ubiquitination of p53; assay: In vivo ubiquitination assay in H1299 cells; type: cell-based; conditions: H1299, 5 h treatment
In short: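 H1299 cells co-transfected (PEI, 36 h) with 2 μg His6-ubiquitin, 0.2 μg p53 and 2 μg MDM2 plasmids, then treated 5 h. Lysed in 6 M guanidinium buffer, bound to Ni-NTA 16 h at 23 °C, washed with urea buffers (pH8.0 then 6.3). Imidazole/SDS elution 20 min at 23 °C, DO-1 western blot.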

p63γ = p63γ (Homo sapiens, UniProt Q9H3D4); assay: ZF1-Nluc/ZF2-Cluc DNA-binding competition assay, p63γ; type: biochemical; conditions: at low micromolar concentrations
Foxo1 = assay: Foxo1-responsive luciferase reporter assay in transfected H1299 cells; type: cell-based; conditions: 6 h treatment
In short: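 H1299 cells (50,000/well) lipofected for 24 h with 20 ng 3IRS-luciferase Foxo1 reporter, 5 ng CMV-lacZ and 10 ng CMV-Foxo1, then exposed to compound for 6 h. Readout: luciferase normalised to β-galactosidase activity.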

E2F1 = E2F1 (Homo sapiens, UniProt Q01094); assay: ChIP of E2F1-ER fusion protein; type: cell-based; conditions: tamoxifen-regulated E2F1-ER fusion protein
In short: as §2

C57BL/6 mice = assay: Radiation toxicity in mice; type: in vivo, mouse
full-length luciferase = full-length luciferase (Photinus pyralis, UniProt P08659); assay: Full-length luciferase activity; type: biochemical, Firefly
[17] = U2OS, compound alone, 10, 20 μM

T2 sequence (P36402 whole entry): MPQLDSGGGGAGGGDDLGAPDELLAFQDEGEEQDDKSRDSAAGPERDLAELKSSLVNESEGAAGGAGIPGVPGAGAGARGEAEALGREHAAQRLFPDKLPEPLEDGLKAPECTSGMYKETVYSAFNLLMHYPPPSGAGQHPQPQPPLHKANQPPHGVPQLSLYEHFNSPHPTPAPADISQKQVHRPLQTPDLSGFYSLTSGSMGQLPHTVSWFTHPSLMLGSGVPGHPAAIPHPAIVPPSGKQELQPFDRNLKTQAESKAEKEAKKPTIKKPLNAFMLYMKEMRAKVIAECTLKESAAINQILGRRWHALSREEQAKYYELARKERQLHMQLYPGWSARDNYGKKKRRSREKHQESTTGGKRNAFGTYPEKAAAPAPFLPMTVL
Sequence of c-Myc (P01106 whole entry): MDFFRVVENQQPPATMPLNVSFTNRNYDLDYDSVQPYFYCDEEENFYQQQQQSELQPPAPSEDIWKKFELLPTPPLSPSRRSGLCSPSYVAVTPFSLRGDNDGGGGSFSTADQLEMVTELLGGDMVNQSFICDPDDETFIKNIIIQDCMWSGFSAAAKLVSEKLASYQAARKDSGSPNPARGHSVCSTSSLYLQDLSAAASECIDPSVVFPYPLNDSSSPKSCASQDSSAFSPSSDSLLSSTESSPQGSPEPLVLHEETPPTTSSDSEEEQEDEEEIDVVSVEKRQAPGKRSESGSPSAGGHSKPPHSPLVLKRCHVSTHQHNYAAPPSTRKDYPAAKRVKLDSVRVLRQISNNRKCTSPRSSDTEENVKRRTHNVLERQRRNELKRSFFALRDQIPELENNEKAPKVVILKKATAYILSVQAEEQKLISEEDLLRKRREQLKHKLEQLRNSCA
Sequence of c-Myc (P61244 whole entry partner): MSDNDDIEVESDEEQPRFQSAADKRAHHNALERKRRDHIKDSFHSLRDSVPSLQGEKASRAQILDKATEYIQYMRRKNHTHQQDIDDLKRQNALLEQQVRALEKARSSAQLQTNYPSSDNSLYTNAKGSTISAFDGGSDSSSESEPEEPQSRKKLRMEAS
Sequence of p63γ-A167P (Q9H3D4 40-487 isoform Q9H3D4-5 A206P limits assumed): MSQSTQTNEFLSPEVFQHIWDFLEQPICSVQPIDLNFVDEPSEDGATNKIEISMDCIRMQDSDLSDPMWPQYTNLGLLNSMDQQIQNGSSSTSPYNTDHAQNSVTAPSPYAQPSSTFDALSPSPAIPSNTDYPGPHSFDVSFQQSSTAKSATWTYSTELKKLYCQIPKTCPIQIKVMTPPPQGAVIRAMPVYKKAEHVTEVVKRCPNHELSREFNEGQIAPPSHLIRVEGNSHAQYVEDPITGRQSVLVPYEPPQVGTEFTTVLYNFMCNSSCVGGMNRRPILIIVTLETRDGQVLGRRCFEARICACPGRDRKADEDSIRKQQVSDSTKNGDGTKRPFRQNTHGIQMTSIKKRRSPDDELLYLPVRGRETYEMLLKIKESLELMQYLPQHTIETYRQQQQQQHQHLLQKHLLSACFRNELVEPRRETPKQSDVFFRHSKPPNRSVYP
Sequence of p63γ (Q9H3D4 40-487 isoform Q9H3D4-5 limits assumed): as the sequence (Q9H3D4 40-487 isoform Q9H3D4-5 A206P limits assumed) above, with P167A counted along it
Sequence of E2F1 (Q01094 whole entry, the tested form may be a part): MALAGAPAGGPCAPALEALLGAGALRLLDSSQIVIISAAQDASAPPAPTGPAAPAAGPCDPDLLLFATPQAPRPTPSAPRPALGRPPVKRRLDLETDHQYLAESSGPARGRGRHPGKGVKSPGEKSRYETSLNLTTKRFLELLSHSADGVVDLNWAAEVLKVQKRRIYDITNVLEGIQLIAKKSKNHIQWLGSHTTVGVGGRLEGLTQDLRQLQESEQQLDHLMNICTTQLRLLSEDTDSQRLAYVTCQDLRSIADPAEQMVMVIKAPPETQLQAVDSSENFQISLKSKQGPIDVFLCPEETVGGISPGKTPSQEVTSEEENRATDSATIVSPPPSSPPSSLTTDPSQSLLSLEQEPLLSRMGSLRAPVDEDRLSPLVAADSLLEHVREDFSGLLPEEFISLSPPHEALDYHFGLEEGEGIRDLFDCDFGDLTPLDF
Sequence of p73β-A156I (O15350 1-499 isoform O15350-2 A156I): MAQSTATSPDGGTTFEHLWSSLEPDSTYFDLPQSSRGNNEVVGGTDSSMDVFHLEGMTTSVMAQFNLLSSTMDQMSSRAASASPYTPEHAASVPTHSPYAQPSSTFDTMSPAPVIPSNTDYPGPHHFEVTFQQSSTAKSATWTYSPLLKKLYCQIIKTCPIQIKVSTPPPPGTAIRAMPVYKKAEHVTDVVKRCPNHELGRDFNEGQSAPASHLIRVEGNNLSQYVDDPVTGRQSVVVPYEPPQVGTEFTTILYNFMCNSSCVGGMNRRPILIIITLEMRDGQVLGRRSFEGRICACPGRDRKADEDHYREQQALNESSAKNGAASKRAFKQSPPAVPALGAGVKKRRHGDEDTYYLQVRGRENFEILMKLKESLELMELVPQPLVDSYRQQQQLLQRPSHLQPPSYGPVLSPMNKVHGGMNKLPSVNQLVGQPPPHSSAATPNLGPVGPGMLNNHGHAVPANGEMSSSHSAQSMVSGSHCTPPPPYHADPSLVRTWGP
Sequence of TAF1 bromodomain 2 (aa 1501–1635) (P21675 1522-1656): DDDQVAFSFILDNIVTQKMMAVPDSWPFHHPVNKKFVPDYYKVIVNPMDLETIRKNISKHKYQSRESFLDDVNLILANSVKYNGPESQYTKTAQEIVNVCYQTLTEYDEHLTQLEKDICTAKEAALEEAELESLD
Sequence of p73β (O15350 1-499 isoform O15350-2, species assumed): as the sequence (O15350 1-499 isoform O15350-2 A156I) above, with I156A counted along it

[O-][n+]1c(CN2CCCCC2)nc2cccc3c2c1-c1ccccc1-3 [NSC194598]
Crosslinking banding pattern of dimer and tetramer, wt p53 (p53 [1]): detected changes in the banding pattern
Crosslinking pattern of R175H conformational mutant (p53 [2]): did not affect the crosslinking pattern
In vivo DNA binding by p73β-A156I (ChIP) (p73β-A156I): inhibited
p53 sensitivity to trypsin digestion (p53 [3]): did not change sensitivity to trypsin digestion
p53 accumulation and p21 expression in SJSA versus U2OS (SJSA cells): much weaker p53 accumulation and p21 expression
p53 level in irradiated thymocytes (Primary mouse thymocytes; 1 μM or higher, with IR): reduced p53 level
PARP and Caspase 3 cleavage after IR (Primary mouse thymocytes; 0.5–10 μM, 6 h, dose-dependent): blocked PARP and Caspase 3 cleavage
Thymocyte viability after IR (trypan blue exclusion) (Primary mouse thymocytes; 20 hours after 5 Gy IR, 5 μM): increased thymocyte viability
p53 level and cleaved PARP, compound alone (Primary mouse thymocytes; high concentrations, no IR): caused p53 accumulation
Thymocyte viability with compound alone (trypan blue exclusion) (Primary mouse thymocytes; no IR): did not lose viability
Oligomer formation of HA-p53 and FLAG-p53 (p53 [4]): did not inhibit oligomer formation
Inhibition of p53 DNA binding in competition assay (p53 [5]): inhibited
p53 occupancy at the p21 promoter (ChIP), compound alone (p53 [6]; [17]): increased p53 occupancy
p53 occupancy at p21 and MDM2 promoters (ChIP) (p53 [6]; irradiated U2OS cells, 4 hrs): reduced p53 occupancy
IC50 (p53-Cluc fusion protein): 180 nM
Inhibition of TCF1 DNA binding in oligonucleotide pull down (TCF1 [7]): did not inhibit
p21 induction and p53 level in H1299-p53-A138V (H1299-p53-A138V cells): inhibited p21 induction without changing p53 level
Transcription of RET oncogene (RET oncogene): inhibits the transcription of RET oncogene
DNA binding of c-Myc (ChIP) (c-Myc): did not inhibit
Increase in melting temperature (ΔTm) of FLAG-94-312 [8]: 0.5 °C
p53 activation of p53-responsive luciferase reporter (p53 [9]): inhibited
p21 induction after p53 activation by Nutlin and doxorubicin ([10]; MDM2 inhibitor Nutlin or doxorubicin): inhibited p21 induction
p21, MDM2, PUMA protein and mRNA expression ([10]; U2OS after irradiation): inhibition of p21, MDM2, PUMA protein and mRNA expression
p53 target gene expression, compound alone at 40 μM ([10]; U2OS, 40 μM): decline in p53 target gene expression
Decrease of MDM2/p53 ratio ([10]; U2OS, 4 h treatment): ~ 50%
p53 level and target genes p21 and MDM2, compound alone [10, 17]: caused p53 accumulation and upregulation of target genes p21 and MDM2
p53 mRNA level ([10]; compound alone): no increase in p53 mRNA level
γH2AX and p53 Ser15 phosphorylation (DNA damage) ([10]; compound alone): no increase of γH2AX or p53 Ser15 phosphorylation
Effect on ZF1-Nluc/ZF2-Cluc complementation readout [11]: did not stimulate readout
In vivo DNA binding by p63γ-A167P (ChIP) (p63γ-A167P): inhibited
Effect on TCF1 competition with zinc finger protein (TCF1 [12]): without effect
Effect on melting temperature of TAF1 bromodomain 2 [13]: did not affect
Induction of p21 and MDM2 in p53-null cells (HCT116-p53−/− cells): did not induce p21 and MDM2
Inhibition of p73β DNA binding in competition assay (p73β): inhibited
Binding to G-quadruplex DNA structures [14]: binds G-quadruplex DNA structures
Inhibition of DNA binding of p53 DNA-binding domain (90–312) (pull down) (p53 [15]; 2.5 μM NSC194598): still showed inhibition
Inhibition of DNA binding of p53 deletion mutant 1–360 (pull down) (p53 [15]; 2.5 μM NSC194598): strongly inhibited
Inhibition of DNA binding of p53 deletion mutant 90–393 (pull down) (p53 [15]; 2.5 μM NSC194598): strongly inhibited
DNA binding of compound-treated FLAG-p53 after short wash (p53 [15]; 10 μM for 30 min, wash 3 min): did not bind DNA
DNA binding of compound-treated FLAG-p53 after extensive wash (p53 [15]; 10 μM for 30 min, wash 3 h): regained DNA-binding activity
Inhibition of p53 DNA binding in oligonucleotide pull down (p53 [15]): inhibited p53 DNA binding
MDM2-mediated ubiquitination of p53 [16]: had no effect
Inhibition of p63γ DNA binding in competition assay (p63γ): inhibited
Foxo1 activation of its luciferase reporter (Foxo1): did not inhibit
DNA binding of E2F1 (ChIP) (E2F1): did not inhibit
p53 or PARP cleavage in the thymus of treated animals (western blot) (C57BL/6 mice; data not shown): did not reveal increase of p53 or PARP cleavage
Body weight after irradiation (C57BL/6 mice; single i.p. injection of 80 μg, 8 Gy): did not prevent body weight loss
Survival after irradiation (C57BL/6 mice; single i.p. injection of 80 μg, 8 Gy, 40-day observation): statistically significant improvement in survival

Cc1ccc(C(=O)Cn2c3c(sc2=N)CCCC3)cc1 [PFTα, Pifithrin-α, reference compound]
Effect on activity of full-length luciferase (full-length luciferase): inhibited
Effect on ZF1-Nluc/ZF2-Cluc complementation readout [11]: inhibited
Inhibition of p53 DNA binding in oligonucleotide pull down (p53 [15]): had no effect
